From ChEMBL document CHEMBL4190248, “Synthesis and evaluation of N-heteroaromatic ring-based analogs of piperlongumine as potent anticancer agents” (Eur J Med Chem, 2017)
Values after ≈ are worked out from the molar mass of the structure shown. Active and inactive are the calls of the source. No cut-off for these calls is given here.

What was measured:
[1] = Aqueous solubility of the compound in pure water by HPLC analysis; format: physicochemical
Procedure, shortened: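 Solubility was measured in pure water by HPLC on a C18 column using acetonitrile–water 60/40 (v/v) at 1.0 mL/min, with detection at 254 nm, in triplicate.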

[2] = test system: HCT-116; assay: Antiproliferative activity against human HCT116 cells after 72 hrs by MTT assay; format: functional, cell-based; conditions: HCT-116, 72 h
[3] = test system: HCT-116; assay: Antiproliferative activity against human HCT116 cells at 10 uM after 72 hrs by MTT assay; format: functional, cell-based
[4] = test system: A549; assay: Antiproliferative activity against human A549 cells at 10 uM after 72 hrs by MTT assay; format: functional, cell-based
[5] = test system: K562; assay: Antiproliferative activity against human K562 cells at 10 uM after 72 hrs by MTT assay; format: functional, cell-based
[6] = test system: HCT-116; assay: Antitumor activity against human HCT116 cells xenografted in BALB/c nude mouse assessed as reduction in tumor weight at 5 mg/kg, ip administered daily for 21 days; format: functional; parameters: scale not given: the % may be the effect or the level left
Procedure, shortened: (§1)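 Male BALB/c nude mice, 3–5 weeks old, received 1×10^7 HCT-116 cells subcutaneously. Once tumors reached about 75 mm³, mice were randomized to groups of 8 and given 5 mg/kg intraperitoneally once daily for 21 days. Body weight was followed over time. At sacrifice, tumors were weighed, and inhibition (%) = (Wcontrol − Wtreated)/Wcontrol × 100. Data are mean ± SD.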

[7] = test system: HCT-8; assay: Antiproliferative activity against human HCT8 cells after 72 hrs by MTT assay; format: functional, cell-based; conditions: HCT-8, 72 h
Procedure, shortened: (§2)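 Cells were cultured overnight in RPMI 1640 + 10% FBS, then treated in triplicate with vehicle or compound across the indicated concentrations for 72 h. MTT was added for the final 4 h, formazan was dissolved in DMSO, and absorbance was read at 570 nm. Inhibition rate = (1 − OD treated/OD control) × 100%, and the IC50 was derived from it.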

[8] = Aqueous solubility of the compound in PBS buffer at pH 5 by HPLC analysis; format: physicochemical
[9] = test system: HT-29; assay: Antiproliferative activity against human HT-29 cells after 72 hrs by MTT assay; format: functional, cell-based; conditions: HT-29, 72 h; procedure, shortened: as §2
[10] = Cytotoxicity against human CCD-841 cells assessed as reduction in cell viability after 72 hrs by MTT assay; format: cell-based; conditions: CCD-841, 72 h; procedure, shortened: as §2
[11] = test system: HCT-116; assay: Induction of intracellular ROS generation in human HCT116 cells at 10 uM after 3 hrs by DCFH-DA-dye based fluorescence microscopy; format: functional, cell-based
Procedure, shortened: (§3)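 Cells were treated in triplicate with 10 µM compound or with vehicle DMSO (0.1%, v/v) for 3 h. Intracellular ROS was detected with a fluorescent probe, the legend citing DCFH-DA and the methods citing dihydroethidium (300/610 nm). Signals were read on a fluorescence microplate reader and imaged by fluorescence microscopy.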

[12] = Induction of intracellular ROS generation in human CCD-841 cells at 10 uM after 3 hrs by DCFH-DA-dye based fluorescence microscopy; format: cell-based; procedure, shortened: as §3
[13] = test system: Mus musculus; assay: Toxicity in nude BALB/c mouse xenografted with human HCT116 cells assessed as effect on liver size at 5 mg/kg, ip administered daily for 21 days; format: organism-based; conditions: in vivo, 504 h
Procedure, shortened: (§4)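 HCT-116 xenografts (1×10^7 cells s.c.) were grown in male BALB/c nude mice, 3–5 weeks old, to about 75 mm³. Mice (n = 8 per group) then received 5 mg/kg i.p. daily for 21 days. Liver, kidney, lung and heart were examined for size and morphology against vehicle-treated controls.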

[14] = test system: Mus musculus; assay: Toxicity in nude BALB/c mouse xenografted with human HCT116 cells assessed as effect on liver morphology at 5 mg/kg, ip administered daily for 21 days; format: organism-based; conditions: in vivo, 504 h; procedure, shortened: as §4
[15] = test system: Mus musculus; assay: Toxicity in nude BALB/c mouse xenografted with human HCT116 cells assessed as effect on kidney size at 5 mg/kg, ip administered daily for 21 days; format: organism-based; conditions: in vivo, 504 h; procedure, shortened: as §4
[16] = test system: Mus musculus; assay: Toxicity in nude BALB/c mouse xenografted with human HCT116 cells assessed as effect on kidney morphology at 5 mg/kg, ip administered daily for 21 days; format: organism-based; conditions: in vivo, 504 h; procedure, shortened: as §4
[17] = test system: Mus musculus; assay: Toxicity in nude BALB/c mouse xenografted with human HCT116 cells assessed as effect on lung size at 5 mg/kg, ip administered daily for 21 days; format: organism-based; conditions: in vivo, 504 h; procedure, shortened: as §4
[18] = test system: Mus musculus; assay: Toxicity in nude BALB/c mouse xenografted with human HCT116 cells assessed as effect on lung morphology at 5 mg/kg, ip administered daily for 21 days; format: organism-based; conditions: in vivo, 504 h; procedure, shortened: as §4
[19] = test system: Mus musculus; assay: Toxicity in nude BALB/c mouse xenografted with human HCT116 cells assessed as effect on heart size at 5 mg/kg, ip administered daily for 21 days; format: organism-based; conditions: in vivo, 504 h; procedure, shortened: as §4
[20] = test system: Mus musculus; assay: Toxicity in nude BALB/c mouse xenografted with human HCT116 cells assessed as effect on heart morphology at 5 mg/kg, ip administered daily for 21 days; format: organism-based; conditions: in vivo, 504 h; procedure, shortened: as §4
[21] = test system: Mus musculus; assay: Toxicity in nude BALB/c mouse xenografted with human HCT116 cells assessed as reduction in body weight at 5 mg/kg, ip administered daily for 21 days; format: organism-based; conditions: in vivo, 504 h; procedure, shortened: as §1

Compound	solubility [1]	IC50 [2]	Activity [3]	Activity [4]	Activity [5]	further results
Cc1cnc(/C=C/C(=O)N2CCC=CC2=O)cn1	47.9 µg/mL (≈ 197 µM)	7.95 µM	Active	Active	Active	–
O=C1C=CCCN1C(=O)/C=C/c1ccncc1	46.2 µg/mL (≈ 202 µM)	7.05 µM	Active	Active	Active	–
O=C1C=CCCN1C(=O)/C=C/c1ccc2ccccc2n1	2.41 µg/mL (≈ 8.66 µM)	0.93 µM	Active	Active	Active	–
O=C1C=CCCN1C(=O)/C=C/c1cnccn1	59.8 µg/mL (≈ 261 µM)	3.19 µM	Active	Active	Active	–
O=C1C=CCCN1C(=O)/C=C/c1cccnc1	45.3 µg/mL (≈ 198 µM)	–	–	–	–	–
COc1cc(/C=C/C(=O)N2CCC=CC2=O)cc(OC)c1OC [PIPLARTINE]	1.63 µg/mL (≈ 5.14 µM)	–	Active	Active	Active	Activity [6]: 53%
O=C(/C=C/c1ccc2ccccc2n1)N1CCC=C(Cl)C1=O	–	0.47 µM	Active	–	–	IC50 [7]: 1.79 µM; solubility [8]: 1990 µg/mL (≈ 6370 µM); IC50 [9]: 0.92 µM; IC50 [10]: 50.8 µM; Activity [11]: Active; Activity [12]: Non-Toxic; Activity [6]: 52%; Activity [13]: Non-Toxic; Activity [14]: Non-Toxic; Activity [15]: Non-Toxic; Activity [16]: Non-Toxic; Activity [17]: Non-Toxic; Activity [18]: Non-Toxic; Activity [19]: Non-Toxic; Activity [20]: Non-Toxic; Activity [21]: Non-Toxic
Cc1nccnc1/C=C/C(=O)N1CCC=CC1=O	48.2 µg/mL (≈ 198 µM)	8.9 µM	Active	Active	Active	–
O=C1C=CCCN1C(=O)/C=C/c1cnc2ccccc2c1	1.95 µg/mL (≈ 7.01 µM)	8.17 µM	Active	Active	Active	–
O=C1C=CCCN1C(=O)/C=C/c1ccccn1	40.4 µg/mL (≈ 177 µM)	–	–	–	–	–
